Key:
MT4 [1] = experiment: Inhibition of mutant type (Cys181) HIV-1 (IIIB) replication in MT-4 cells; type: functional; conditions: Homo sapiens, read-out: ED50 (the source's name)
Procedure, shortened: (§1)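 MT-4 cells (human T cell line) in RPMI 1640 with 10% fetal calf serum, penicillin and streptomycin, seeded at 2 × 10⁴ cells/well. Infected with 10-20 TCID₅₀ of mutant HIV-1 IIIB per well, with the compound added at different concentrations. Incubated at 37 °C in CO₂. Cell viability read by XTT dye at day 5 or 6. Activity taken as the reduction in viral cytopathic effect, given as ED₅₀. Mutants were raised by passage in stepwise increasing concentrations of non-nucleoside RT inhibitors.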

MT4 [2] = experiment: Inhibition of mutant type (Ile100) HIV-1 (IIIB) replication in MT-4 cells; type: functional; conditions: Homo sapiens, read-out: ED50 (the source's name); procedure, shortened: as §1
MT4 [3] = experiment: Tested for the inhibition of wild type HIV-1 (IIIB) replication in MT-4 cells; type: functional; conditions: Homo sapiens, read-out: ED50 (the source's name)
Procedure, shortened: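 MT-4 human T cells in RPMI 1640 with 10% fetal calf serum, penicillin and streptomycin, seeded at 2 × 10⁴ cells/well and infected with 10-20 TCID₅₀ HIV-1 IIIB per well. Compounds were added over a concentration range and cultures kept at 37 °C in CO₂. Viability was read by XTT at day 5 or 6, and activity was taken as reduction of viral cytopathic effect.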

[4] = molecular target: T1, Human immunodeficiency virus type 1 reverse transcriptase (Human immunodeficiency virus 1, UniProt Q72547); experiment: Tested for the inhibition of mutant type (Cys181) HIV-1 (IIIB) RT
[5] = molecular target: T1, Human immunodeficiency virus type 1 reverse transcriptase; experiment: Tested for the inhibition of mutant type (Ile100) HIV-1 (IIIB) RT
[6] = molecular target: T1, Human immunodeficiency virus type 1 reverse transcriptase; experiment: Tested for the inhibition of wild type HIV-1 (IIIB) RT
MT4 [7] = experiment: Inhibition of HIV-1(IIIB) variants (Ile100/Cys181) in HIV-1 MT-4 cells; type: functional; conditions: Homo sapiens, read-out: ED50 (the source's name); procedure, shortened: as §1
MT4 [8] = experiment: Inhibition of HIV-1(IIIB) variants (Ile100/Asn103) in HIV-1 MT-4 cells; type: functional; conditions: Homo sapiens, read-out: ED50 (the source's name); procedure, shortened: as §1

Row | Structure (SMILES) | EC50 (MT4 [1]) | EC50 (MT4 [2]) | EC50 (MT4 [3]) | IC50 [4] | IC50 [5] | IC50 [6] | EC50 (MT4 [7]) | EC50 (MT4 [8])
1 | Fc1cc(F)c(CCNC(=S)Nc2ccc(Cl)cn2)c(F)c1 | 1500 nM | 2000 nM | 10 nM | 290 nM | 810 nM | 2 nM | – | –
2 | S=C(NCCc1c[nH]c2ccccc12)Nc1ccc(Br)cn1 | 300 nM | 3000 nM | 110 nM | 320 nM | > 2500 nM | 30 nM | – | –
3 | S=C(NCCn1nc2ccccc2n1)Nc1ccc(Br)cn1 | 1000 nM | 2000 nM | 14 nM | 100 nM | 2000 nM | 3 nM | – | –
4 | COc1ccc2[nH]cc(CC/N=C(\S)Nc3ccc(Br)cn3)c2c1 | 900 nM | > 2000 nM | 500 nM | 2500 nM | > 2500 nM | 320 nM | – | –
5 | Cn1cccc1CCNC(=S)Nc1ccc(Cl)cn1 | > 2000 nM | > 2000 nM | 250 nM | 1400 nM | 2700 nM | 90 nM | – | –
6 | COc1ccc(F)c(CC/N=C(\S)Nc2ccc(Cl)cn2)c1C#N | 100 nM | 400 nM | 11 nM | 1100 nM | 1100 nM | 5 nM | – | –
7 | Cc1cc2nn(CCNC(=S)Nc3ccc(Br)cn3)nc2cc1C | > 2000 nM | > 2000 nM | 220 nM | 100 nM | > 2500 nM | 150 nM | – | –
8 | CCOc1ccc(F)c(CC/N=C(\S)Nc2nc(C(F)(F)F)cs2)c1Cl | > 2000 nM | > 2000 nM | 70 nM | 7000 nM | 7000 nM | 47 nM | – | –
9 | Cn1cccc1CC/N=C(\S)Nc1ccc(C#N)cn1 | > 2000 nM | > 2000 nM | 110 nM | 1100 nM | 3500 nM | 70 nM | – | –
10 | COc1ccc(F)c(CCNC(=S)Nc2ccc(Br)cn2)c1OC | 200 nM | 3000 nM | 12 nM | 85 nM | 430 nM | 7 nM | – | –
11 | CN(C)c1ccc(F)c(CCNC(=S)Nc2ccc(Cl)cn2)c1F | 700 nM | > 2000 nM | 40 nM | 190 nM | 1900 nM | 8 nM | – | –
12 | COCc1ccc(F)c(CCNC(=S)Nc2ccc(Br)cn2)c1F | 300 nM | 2500 nM | 6 nM | 100 nM | 720 nM | 4 nM | – | –
13 | CCOc1ccc(F)c(CCNC(=S)Nc2ccc(Cl)cn2)c1Cl | 7 nM | 600 nM | 8 nM | 30 nM | 130 nM | 6 nM | – | –
14 | CCOc1ccc(F)c(CCNC(=S)Nc2ccc(I)cn2)c1Cl | 200 nM | 3000 nM | 15 nM | 130 nM | 420 nM | 8 nM | – | –
15 | CCOc1cccc(F)c1CCNC(=S)Nc1ccc(Br)cn1 | 7 nM | 90 nM | 13 nM | 25 nM | 50 nM | – | 1000 nM | 1600 nM
16 | CCOc1ccc(OCC)c(CCNC(=S)Nc2ccc(Br)cn2)c1 | 800 nM | > 2000 nM | 18 nM | 707 nM | 1650 nM | 18 nM | – | –

Row | Structure (SMILES) | EC50 (MT4 [1]) | EC50 (MT4 [2]) | EC50 (MT4 [3]) | IC50 [4] | IC50 [5] | IC50 [6] | EC50 (MT4 [7]) | EC50 (MT4 [8])
17 | CNC(=O)c1ccc(F)c(CC/N=C(\S)Nc2ccc(Br)cn2)c1F | 300 nM | > 2000 nM | 80 nM | > 2000 nM | > 2000 nM | 23 nM | – | –
18 | N#Cc1ccoc1CCNC(=S)Nc1ccc(Cl)cn1 | 200 nM | 700 nM | 20 nM | 2600 nM | 2600 nM | 60 nM | – | –
19 | O=C1c2c(Cl)ccc(Cl)c2C(=O)N1CCNC(=S)Nc1ccc(Cl)cn1 | > 2000 nM | > 2000 nM | 19 nM | 10 nM | 230 nM | 2 nM | – | –
20 | CCOc1c(Cl)cc(F)c(CCNC(=S)Nc2ccc(Br)cn2)c1Cl | 20 nM | 1000 nM | 13 nM | 660 nM | 240 nM | 21 nM | – | –
21 | COc1ccc(F)c(CCNC(=S)Nc2ccc(Br)cn2)c1F | 50 nM | 600 nM | 15 nM | 60 nM | 870 nM | 6 nM | – | –
22 | CC(=O)NCc1ccc(F)c(CCNC(=S)Nc2ccc(Br)cn2)c1F | > 2000 nM | > 2000 nM | 900 nM | > 2000 nM | > 2000 nM | 45 nM | – | –
23 | CCOc1ccc(F)c(CCNC(=S)Nc2ccc(C#N)cn2)c1Cl | 30 nM | 500 nM | 3 nM | 30 nM | 110 nM | 5 nM | – | –
24 | COc1ccc(F)c(CCNC(=S)Nc2ccc(C#N)cn2)c1C#N | 30 nM | 200 nM | 1 nM | 50 nM | 60 nM | 3 nM | – | –
25 | CCOc1ccc(Cl)c(CC/N=C(\S)Nc2ccc(Br)cn2)c1F | 50 nM | 900 nM | 18 nM | 9 nM | 90 nM | 2 nM | > 10000 nM | > 10000 nM
26 | CN(C)c1ccc(F)c(CCNC(=S)Nc2ccc(Br)cn2)c1F | 1000 nM | > 2000 nM | 40 nM | 170 nM | 1900 nM | 7 nM | – | –
27 | Fc1cccc(F)c1CCNC(=S)Nc1ccc(Br)cn1 | 150 nM | 600 nM | 13 nM | 30 nM | 50 nM | – | – | –
28 | CN(C)c1cc(F)c(CCNC(=S)Nc2ccc(Cl)cn2)c(F)c1 | 900 nM | 1500 nM | 18 nM | 130 nM | 270 nM | 20 nM | – | –
29 | CCc1cc(NCc2nc3c(Cl)ccc(Cl)c3o2)c(O)nc1C [L-697661] | > 11000 nM | 850 nM | 65 nM | 7700 nM | 850 nM | – | – | –
30 | Cc1ccnc2c1NC(=O)c1cccnc1N2C1CC1 [NEVIRAPINE] | 22000 nM | 620 nM | 150 nM | – | – | – | > 10000 nM | 8000 nM
31 | CCOc1ccc(F)c(CCNC(=S)Nc2ccc(Br)cn2)c1Cl [THIOUREA, N-(5-BROMO-2-PYRIDINYL)-N'-(2-(2-CHLORO-3-ETHOXY-6-FLUOROPHENYL)ETHYL)-] | 30 nM | 400 nM | 7 nM | 50 nM | 190 nM | 12 nM | – | –
32 | S=C(NCCc1ccccn1)Nc1ccc(Br)cn1 [TROVIRDINE] | – | – | 20 nM | – | – | – | – | –
